In the library only some 1.3% were active in any assay of this set; here they are far more common.
TDP2 absorb – human TDP2 enzyme inhibitors, primary screen, biochemical, epi absorbance, recombinant enzyme. AID 720702, 2013. inhibition, % at 12.8 µM. T5PNP hydrolysis, p-nitrophenol absorbance 415 nm. hit rate 0.34% among 370,000;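 active means inhibition above the mean of all tested compounds plus 3 SD, set per campaign, cut at about 25% in these data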
Target sequence (O95551 whole entry, looked up): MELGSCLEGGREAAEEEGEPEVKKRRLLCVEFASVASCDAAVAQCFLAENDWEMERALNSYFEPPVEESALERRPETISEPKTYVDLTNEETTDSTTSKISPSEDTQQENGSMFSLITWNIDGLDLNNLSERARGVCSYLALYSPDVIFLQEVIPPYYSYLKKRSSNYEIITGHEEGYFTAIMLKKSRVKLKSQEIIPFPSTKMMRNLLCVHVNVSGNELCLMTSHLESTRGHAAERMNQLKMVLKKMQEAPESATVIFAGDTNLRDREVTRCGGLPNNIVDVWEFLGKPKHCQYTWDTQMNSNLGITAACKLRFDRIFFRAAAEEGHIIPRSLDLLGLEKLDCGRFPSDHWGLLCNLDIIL
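System – recombinant human TDP2 · Amount – 120 nM TDP2 per well · Buffer or medium – Mg2+-containing Tris-HCl buffer, pH 7.5 · Reagent – T5PNP substrate, 5 mM · Dosing – 12.8 µM single point, 1% DMSO · Incubation – 2 h at 37 °C · Measured by – epi absorbance · Read-out basis – percent inhibition · Benchmarks – high control without enzyme, low control DMSO plus TDP2 · Repeats – singlicate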
NSD2 inh – NSD2 histone methyltransferase inhibitors, primary screen, biochemical, AlphaScreen, single concentration, set 2; Histone-lysine N-methyltransferase NSD2 (Homo sapiens), O96028; NSD2 peptide methylation, 120 min; inhibition, % at 12.5 µM; hit rate 0.54% among 310,000; AID 743445, 2014; in the data active means inhibition above about 50%
Casp6 inh – human caspase-6 inhibitors, primary screen, biochemical, VEID-R110 fluorescence, single point, set 2; P55212; purified caspase-6, Z-VEID-R110 cleavage fluorescence; inhibition, % at 12.5 µM; hit rate 0.53% among 350,000;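 active means mean inhibition across replicates at least about 35%, with every replicate also reaching that limit, limit read from the data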
Target sequence (P55212 24-179 limits assumed): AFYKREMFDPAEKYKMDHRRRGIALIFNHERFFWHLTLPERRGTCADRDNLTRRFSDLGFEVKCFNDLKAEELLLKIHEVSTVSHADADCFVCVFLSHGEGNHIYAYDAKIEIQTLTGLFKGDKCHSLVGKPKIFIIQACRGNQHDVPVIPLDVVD
Target sequence (P55212 194-293 limits assumed): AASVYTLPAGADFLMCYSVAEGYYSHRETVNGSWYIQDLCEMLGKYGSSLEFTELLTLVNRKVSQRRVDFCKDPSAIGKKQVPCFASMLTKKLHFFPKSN
LEDGF integ inh – blockers of LEDGF/p75-dependent integrase strand transfer – biochemical, TR-FRET, high throughput, primary screen; inhibition, % at 3.7 µM; AID 743269, 2014; TR-FRET IN-LEDGF/p75 DNA integration, Eu/Cy5; hit rate 0.64% among 370,000; HIV-1 integrase (with human LEDGF/p75);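 active means inhibition above the screen-wide mean plus 3 SD, cut at about 13% in these data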;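 further: signal is the Cy5 over europium emission ratio at 671 and 618 nm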
UCH37 DUB inh – inhibitors of human UCH37 deubiquitinase, primary screen, biochemical, Ub-AMC cleavage, fluorescence. Ubiquitin carboxyl-terminal hydrolase isozyme L5 (Homo sapiens), Q9Y5K5. purified proteasome/UCH37. inhibition, % (test concentration not listed). hit rate 0.33% among 330,000. AID 588478, 2011;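 active means mean inhibition over replicate wells above about 20%, limit read from the data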
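Assay system: Proteasome-bound UCH37. Buffer or medium: pH 7.4 Tris-HCl (50 mM) with ovalbumin, ATP-MgCl2, DTT. Incubation: 30 min preincubation with enzyme, 25 min cleavage at room temperature. Measured by: fluorescence, ex 355 nm, em 460 nm. Read-out basis: percent inhibition. Control set: wells without proteasome as full block, compound-free enzyme plus substrate as uninhibited.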
IN multimer up – HIV-1 IN multimer formation enhancers, counter-screen for LEDGF/p75 integration inhibitor project, biochemical, TR-FRET; shares compounds with LEDGF integ inh; TR-FRET HIV-1 integrase multimerization; activation, % at 7.7 µM; hit rate 17% among 2,000; AID 1053131, 2014; in the data active means activation above about 8.9%
TRFRET interf – TR-FRET optical interference artefacts, confirmation, artefact control for LEDGF/p75-dependent integration inhibitor project, biochemical, HIV-1 IN multimerization. shares compounds with LEDGF integ inh. 2,000 tested, under 10 active. inhibition, % at 7.7 µM. TR-FRET optical interference counterscreen;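 active means inhibition above the mean over all tested compounds plus 3 SD, which no compound reached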
IN-LEDGF confirm – inhibitors of HIV-1 IN-LEDGF/p75 DNA integration, confirmation, biochemical, TR-FRET. shares compounds with LEDGF integ inh. TR-FRET LEDGF/p75-dependent HIV-1 integration. inhibition, % at 3.7 µM. hit rate 36% among 2,000; in the data active means inhibition above about 14%
A number is an active result; i = inactive; nt = not tested or not shown.

SMILES	TDP2 absorb	NSD2 inh	Casp6 inh	LEDGF integ inh	UCH37 DUB inh	IN multimer up	TRFRET interf	IN-LEDGF confirm
COCc1cc(N2CCN(C(=O)OC(C)(C)C)C[C@H]2C)ccc1N1CC[C@@H](O)C1	i	nt	i	14	nt	i	i	i
Cc1cc(C(=O)COc2cccnc2[N+](=O)[O-])c(C)n1Cc1cccs1	i	i	nt	14	i	i	i	i
CCOc1cccc(C(c2c(C)n(C)n(-c3ccccc3)c2=O)c2c(C)n(C)n(-c3ccccc3)c2=O)c1OC	i	i	i	i	i	nt	nt	nt
Oc1c(CN2CCOCC2)cc(CN2CCOCC2)c(O)c1O	i	i	i	84.2	i	i	i	26.5
COC(=O)[C@]12CCCCC=C1N(Cc1cccc3ccccc13)C(=O)[C@H](CC(=O)N1CCCCC1)C2	i	nt	i	82.3	nt	i	i	i
CCOC(=O)N1CCN(C(=O)CCc2ccccc2)CC1	i	i	i	56.1	i	i	i	i
COC(=O)C1=C(C)N=c2sc(=C3C(=O)Nc4ccccc43)c(=O)n2C1c1ccccc1 (configuration not stated)	nt	nt	nt	nt	i	nt	nt	nt
COc1ccc(/C=C2/C(=O)N(c3ccccc3)N=C2C)cc1OC	77	i	i	27	nt	i	i	i
COC(=O)Cc1c(C)nc2nc(Cc3ccccc3)[nH]n2c1=O	i	i	nt	14	i	i	i	i
CCn1c(C)nc2cc(C(=O)NN=Cc3ccc(OC)c(O)c3)ccc21	nt	nt	nt	nt	i	nt	nt	nt
COc1cc(C=NNC(=O)c2ccc(C)nc2)ccc1OC(=O)c1cccc(F)c1	nt	nt	nt	nt	i	nt	nt	nt
Cn1ccc2c(N(Cc3ccccc3)Cc3ccccc3)cc3c(c21)C1CCC3O1 (configuration not stated)	i	nt	i	20	nt	i	i	i
CCC(C)=NNc1nc(-c2cc3cc(OC)ccc3oc2=O)cs1	nt	nt	nt	nt	i	nt	nt	nt
O=C1/C(=C\c2ccco2)SC(=S)N1C1CCS(=O)(=O)C1 (configuration not stated)	i	i	49	40	nt	i	i	48
O=c1oc2ccccc2c(Nc2cccc(O)c2)c1[N+](=O)[O-]	i	i	nt	i	i	nt	nt	nt
Cc1ccc(C)c(/C=C/C(=O)c2ccccc(=O)c2O)c1	i	i	nt	i	i	nt	nt	nt
CCCCC1SC(=NN=Cc2ccc(OC)cc2)N(Cc2ccc(OC)cc2)C1=O (configuration not stated)	nt	nt	nt	nt	i	nt	nt	nt
COC(=O)NN=Cc1ccc(OC/C=C/c2ccccc2)cc1	nt	nt	nt	nt	i	nt	nt	nt
C=CCn1c(SCC(=O)N(C)C2CCCCC2)nnc1C1CC1	i	i	i	i	i	nt	nt	nt
CC(=NNC(=O)CCc1ccccc1)C1C(=O)c2ccccc2C1=O	nt	nt	nt	nt	i	nt	nt	nt
N=c1c(C(=O)NCCc2ccccc2)cc2c(=O)n3ccccc3nc2n1Cc1ccco1	i	i	i	17.4	i	i	i	i
COC(=O)c1sc2nc(-c3ccco3)ccc2c1N	i	i	nt	51.8	i	i	i	i
O=C1/C(=C/c2ccco2)SC(=S)N1C1CCS(=O)(=O)C1 (configuration not stated)	i	i	i	48	i	i	i	27
Cc1ccc(SCc2c(C(=O)NN=Cc3cccnc3)nnn2-c2nonc2N)cc1	nt	nt	nt	nt	i	nt	nt	nt
Cc1ccc(/C=C2\Oc3cc(OCC(=O)NN)ccc3C2=O)o1	i	i	i	21	i	i	i	14
SMILES	TDP2 absorb	NSD2 inh	Casp6 inh	LEDGF integ inh	UCH37 DUB inh	IN multimer up	TRFRET interf	IN-LEDGF confirm
CCOc1cccc(-c2c(C(=O)NN=Cc3ccoc3)nnn2-c2nonc2N)c1	nt	nt	nt	nt	i	nt	nt	nt
COc1ccc(CC(C)=NNC(=S)Nc2ccc(Cl)cc2)cc1	nt	nt	nt	nt	i	nt	nt	nt
COc1ccc(-c2nc(NN=C(C)c3ccc(O)cc3)c3ccccc3n2)cc1	nt	nt	nt	nt	i	nt	nt	nt
COc1ccc(B(O)O)c(CN2CCN(C(=O)OC(C)(C)C)CC2)c1	i	nt	i	i	nt	nt	nt	nt
Oc1ccc(NC(=S)Nc2ccc(O)cc2)cc1	i	i	i	17	i	i	i	i
O=c1c2c([N+](=O)[O-])cc([N+](=O)[O-])cc2nc2ccccn12	i	i	i	25	i	i	i	19
COc1ccc(NN=C(C#N)C(=O)NCCc2ccc(OC)c(OC)c2)cc1	nt	nt	nt	nt	i	nt	nt	nt
CC(CC(=O)Nc1ccc(N(C)C)cc1)=NNC(=O)c1ccc(Cl)cc1	nt	nt	nt	nt	i	nt	nt	nt
Cn1cccc1CC(=O)NN=C/C=C\c1ccco1	i	i	nt	81	nt	11	i	31
O=S(=O)(c1ccc2c(c1)N(Cc1ccc(Cl)cc1)C1CCCN21)N1CCOCC1 (configuration not stated)	i	i	nt	23	i	i	i	i
O=C(NN=C1CC2CC=CC12)c1ccc(COc2ccccc2)cc1 (configuration not stated)	nt	nt	nt	nt	i	nt	nt	nt
COc1ccc(-c2csc3nc(C(C)(C)C)oc(=O)c23)cc1OC	i	i	i	16	i	i	i	i
COc1ccc(CC2=C(O)c3ccccc3C(=O)C2=O)cc1	i	i	i	i	i	nt	nt	nt
CN1C(=O)NC(c2ccccc2[N+](=O)[O-])C2=C1CCCC2=O (configuration not stated)	i	i	i	i	i	nt	nt	nt
S=c1[nH]nc(-c2ccco2)n1/N=C/C=C/c1ccco1	i	i	70	21	nt	16	i	74
CCN(CC)CCOc1nc(C)nc2c1oc1ccccc12	i	i	nt	i	i	nt	nt	nt
COc1cc2c(C#N)c(N3CCOCC3)nc(N)c2c(N)n1	i	i	nt	i	i	nt	nt	nt
CN1CCN(c2ccccc2/C=N/NC(=O)c2cccnc2)CC1	i	i	i	i	nt	nt	nt	nt
C=C(C)C1CC=C(C)C(=NNC(=O)COc2ccccc2Cl)C1 (configuration not stated)	nt	nt	nt	nt	i	nt	nt	nt
Cc1ccc(Nc2c([N+](=O)[O-])c(=O)oc3ccccc23)cc1C	i	i	i	14	i	i	i	i
COC(=O)\C(C(C)=O)=C(/C=C/C=C/C=C/N(C)C)N(C)C	i	nt	nt	55.5	i	i	i	59.3

Bioassay records: PubChem BioAssay, several laboratories
